# Measured values reported in publication PMC4479701 (mBio, 2015).
# Read-outs that look alike come from different tables or passages of the source.
# Key:
# [1] = system: Histoplasma capsulatum; format: cell-based
# [2] = system: GlcCer synthesis in C. neoformans; test: In vivo labeling with [3H]palmitate, TLC of GlcCer; format: cell-based; conditions: [3H]palmitate labeling
# [3] = system: J774 cells; test: In vitro toxicity; format: cell-based, murine
# Procedure, shortened: (§1)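 J774.16 murine macrophages were kept in DMEM with 10% FBS and 1% pen-strep, and used until passage eight. At passage 7, 10^5 cells/well were allowed to adhere for 14 h. Test compound was then added at 0.1 to 100 µg/ml, with drug-free wells as controls. Incubation at 37°C, 5% CO2.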
# [4] = In vitro toxicity; format: cell-based, murine; conditions: mouse, J774.16 macrophage cells
# Procedure, shortened: as §1
# [5] = system: Candida spp.; test: In vitro susceptibility; format: cell-based; conditions: most Candida spp. examined
# Procedure, shortened: (§2)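 Inoculum prepared per CLSI M27-A3. Plates incubated at 37°C with 5% CO2 for 24 to 96 h. MIC was the lowest concentration inhibiting 50% of growth versus the drug-free control. Minimum fungicidal concentration was also measured: serial dilutions from wells were plated on YPD agar, and MFC was the lowest concentration yielding three or fewer colonies (99% of inoculum killed).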
# [6] = system: C. neoformans; test: Mouse model of cryptococcosis, intravenous infection; format: in vivo, mouse (CBA/J); conditions: 1.2 mg/kg/day i.p.; 8 mice per group; vehicle 7.0 ± 1.1
# [7] = system: C. neoformans cells; test: In vitro passages, development of resistance; format: cell-based; conditions: 15 days of in vitro passages (120 generations), 10^6 cells/ml; data not shown
# [8] = system: Pneumocystis murina; test: In vitro testing against Pneumocystis, inhibition of ATP; format: cell-based; conditions: read-out: IC50 (percentage inhibition of ATP)
# [9] = system: S. cerevisiae RYO0622 strain; test: IC100 prescreening; format: cell-based, Saccharomyces cerevisiae; conditions: solid SC medium, 2 days, 30°C
# Procedure, shortened: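 S. cerevisiae RYO0622 cells (20 µl at OD600 10−4) spotted on solid SC medium alone, with DMSO, or with test compound at 67, 133, 266, 533 and 1,066 µg/ml in a 48-well plate. Incubation 2 days at 30°C in the dark. IC100 taken as the concentration giving 100% growth inhibition.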
# [10] = system: Candida glabrata; test: In vitro susceptibility testing; format: cell-based; conditions: FTL strains (10)
# Procedure, shortened: as §2
# [11] = system: intracellular C. neoformans; test: Intracellular effect in J774.16 macrophages; format: cell-based; conditions: 0.25, 1 or 4 µg/ml; dose dependent, 12 and 24 h
# Procedure, shortened: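 J774.16 macrophages were co-incubated 1:1 with C. neoformans for 2 h, with complement and anti-capsular MAb 18B7 as opsonins. Wells were washed to remove extracellular yeast, then fresh DMEM with varying test compound concentrations was added, at 37°C, 5% CO2. Macrophages were lysed and plated for intracellular CFU.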
# [12] = system: Paecilomyces variotii; test: In vitro susceptibility testing; format: cell-based; conditions: QC FTL strains
# Procedure, shortened: as §2
# [13] = system: S. cerevisiae deletion mutants; format: cell-based, Saccharomyces cerevisiae
# [14] = system: GlcCer synthesis in J774.16 cells; test: Labeling of mammalian cells with [3H]palmitate, TLC of GlcCer; format: cell-based, murine; conditions: [3H]palmitate labeling, 6 h
# Procedure, shortened: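 J774.16 macrophages (5 × 10^6 cells/ml) adhered for 14 h in six-well plates. They were exposed for 4 h to test compound at the concentrations used for the fungal labeling, then given 30 µCi/ml [3H]palmitic acid for a further 2 h.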
# [15] = system: C. neoformans; test: Synergism assay; format: cell-based
# [16] = In vivo toxicity, blood work; design: species or system mouse (CBA/J)
# Procedure, shortened: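 Female CBA/J mice, 4 weeks old: five received 1.2 mg/kg/day test compound for 60 days, and three controls received a daily solvent injection. On day 60, blood was collected into one K2EDTA tube and one plain tube allowed to clot.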
# [17] = system: C. albicans SC 5314; test: Mouse model of invasive candidiasis; format: in vivo, mouse (CBA/J); conditions: after 21 days of infection; 1.2 mg/kg/day i.p.; 8 mice per group
# Procedure, shortened: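 Female CBA/J mice, 8 weeks old (8 per group), were infected i.v. with 100 µl containing 10^5 C. albicans SC-5314. Test compound was given i.p. at 1.2 mg/kg/day in 100 µl PBS with 0.4% DMSO immediately after inoculation; untreated mice received vehicle. Survival was monitored. Organs of survivors were homogenized in 10 ml PBS, diluted tenfold, and plated on YPD at 30°C for 72 h for CFU.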
# [18] = system: Cryptococcus gattii; test: In vitro susceptibility testing; format: cell-based
# Procedure, shortened: as §2
# [19] = system: Blastomyces dermatitis; test: In vitro susceptibility testing; format: cell-based; conditions: FTL strains (10)
# Procedure, shortened: as §2
# [20] = system: Coccidioides spp.; format: cell-based
# [21] = Pharmacokinetics of BHBM in mice; format: in vivo, mouse (C3H/HeN); conditions: for half-life: C3H/HeN, mouse, plasma, ip, IS/IN mice
# Procedure, shortened: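 Test compound was dissolved at 10 mg/ml (stock) in cremophor-ethanol 1:1 and diluted in PBS to 200 or 400 µg/ml. C3H/HeN mice (n = 3), either healthy or immunocompromised and P. murina-infected, received 0.8 or 1.6 mg/kg i.v. (tail vein) or i.p. in 100 µl. Blood was taken into K2EDTA predose and at 0.5, 1, 2, 4, 8, 12 and 24 h, and plasma stored at −80°C. t1/2 = 0.693/λz.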
# [22] = system: GlcCer synthesis in C. albicans cells; test: GlcCer synthesis in C. albicans; format: cell-based; conditions: in vitro treatment; data not shown
# [23] = system: C. albicans; test: Yeast-to-hypha differentiation; format: cell-based; conditions: 4 µg/ml
# Procedure, shortened: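 C. albicans yeast and hyphal forms were counted after exposure to test compound and compared with drug-free controls. Twenty random fields, about 120 cells, were scored.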
# [24] = system: Aspergillus fumigatus; test: In vitro susceptibility testing; format: cell-based
# Procedure, shortened: as §2
smiles,measurement,setting,value
"Cc1ccccc1C(=O)NN=Cc1ccc(O)c(Br)c1 [BHBM, N′-(3-bromo-4-hydroxybenzylidene)-2-methylbenzohydrazide]",MIC range,[1],0.125−1 µg/ml
same,synthesis of GlcCer,[2],significantly inhibited
same,EC50/MIC80 selectivity index,[3]; J774 EC50 versus MIC,50
same,selectivity index (EC50/MIC ratio),[3]; macrophage cell line,> 50
same,EC50 at 48 h,[4],50 µg/mL
same,in vitro susceptibility,[5],resistant
same,"survival, days postinfection",[6],11.1 ± 3.7 days
same,development of resistance,[7],did not develop resistance
same,IC50,[8]; 24 h,1.02 µg/mL
same,IC50,[8]; 48 h,< 0.01 µg/mL
same,IC50,[8]; 72 h,< 0.01 µg/mL
same,IC50,[8]; 96 h,2.02 µg/mL
same,100% inhibitory concentration (IC100),[9],133 µg/mL
same,MIC range,[10],0.125−2 µg/ml
same,intracellular replication of C. neoformans inside macrophages (CFU),[11],significantly decreased
same,MIC range,[12],>16 µg/mL
same,resistance of Δsla2 mutant,[13],not resistant
same,"growth of Δapl5, Δcos111, Δmkk1, Δste2 mutants compared with parent strain","[13]; BHBM in the range of 11 to 92 µg/ml, 24 h, 30°C",increased resistance
same,synthesis of mammalian GlcCer or other sphingolipids,[14],no significant changes
same,interaction category,[15]; combined with caspofungin,"additive (additive effect, FIC = 1)"
same,interaction category,[15]; combined with fluconazole,highly synergistic
same,interaction category,[15]; combined with tunicamycin,"synergistic (synergistic effect, FIC < 1)"
same,all other blood parameters for liver and kidney function,[16]; after 60 days of treatment,normal
same,liver aspartate aminotransferase (AST),"[16]; after 60 days of treatment, 1.2 mg/kg/day, untreated 50 ± 9",125 ± 75 U/liter
same,tolerability in animals,"[16]; mouse, in vivo",well tolerated
same,mice still alive,[17],62.5%
same,MIC range,[18]; FTL strains (10),0.5−2 µg/ml
same,MIC range,[18]; MDPL strains (3),0.5−1 µg/ml
same,MIC range,[19],0.5−1 µg/ml
same,MIC range,[20],8 to 16 µg/mL
same,half-life,"[21]; 0.8 mg/kg, T1/2, IP 0.8 mg/kg (low dose)",47.4 min
same,half-life,"[21]; 1.6 mg/kg, T1/2, IP 1.6 mg/kg (high dose)",50.4 min
same,distribution to brain tissue,"[21]; upon administration, data not shown",readily found in brain tissue
same,GlcCer synthesis,[22],inhibited GlcCer synthesis in a dose-dependent manner
same,yeast-to-hypha differentiation,[23],significantly reduced
same,MIC range,[24]; FTL strains (3),>16 µg/mL
same,MIC range,[24]; MDPL strain (1),8 µg/mL
